Laboratory results: ChEMBL document CHEMBL3272140, “Structure and antitumor activity relationship of 2-arylidene-4-cyclopentene-1, 3-diones and 2-arylideneindan-1, 3-diones” (J Med Chem, 1976)

Tests used:
Sarcoma-180 [1] = test: Antitumor activity against mouse ascites Sarcoma 180 cells allografted in ddN mouse assessed as percentage of total packed cell volume ratio at 100 mg/kg/day for 5 days administered 24 hrs after tumor inoculation measured 7th day after tumor inoculation; format: functional
Summary of the method: (§1)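 Compound given by injection once daily for 5 days, beginning 24 h after S-180 tumor inoculation. Antitumor activity was scored from the total packed cell volume ratio (TPCV %) on day 7 after inoculation.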

Sarcoma-180 [2] = test: Antitumor activity against mouse ascites Sarcoma 180 cells allografted in ddN mouse assessed as percentage of total packed cell volume ratio at 10 mg/kg/day for 5 days administered 24 hrs after tumor inoculation measured 7th day after tumor inoculation; format: functional; summary of the method: as §1
Sarcoma-180 [3] = test: Antitumor activity against mouse ascites Sarcoma 180 cells allografted in ddN mouse assessed as percentage of total packed cell volume ratio at 3 mg/kg/day for 5 days administered 24 hrs after tumor inoculation measured 7th day after tumor inoculation; format: functional; summary of the method: as §1
Mus musculus = test: Toxicity in mouse ascites sarcoma 180 cells allografted ddN mouse at 3 mg/kg/day for 5 days administered 24 hrs after tumor inoculation measured 7th day after tumor inoculation; format: organism-based; details: in vivo

For `COc1cc(C=C2C(=O)c3ccccc3C2=O)ccc1O`, the Activity (Sarcoma-180 [1]) was 0%.
With `COc1cc(C=C2C(=O)c3ccccc3C2=O)cc(OC)c1OC` the Activity (Sarcoma-180 [1]) was 41%.
In the case of `COc1ccc(C=C2C(=O)c3ccccc3C2=O)cc1O`, the Activity (Sarcoma-180 [1]) is reported as 41%.
`COc1ccc(C=C2C(=O)C=CC2=O)cc1` gave an Activity (Sarcoma-180 [2]) of 0%.
`COc1cc(/C=C2\CCC/C(=C\c3cc(OC)c(O)c(OC)c3)C2=O)cc(OC)c1O` was tested, and the Activity (Sarcoma-180 [1]) was 66%.
With `COc1cc(/C=C2\CCC(C)/C(=C\c3cc(OC)c(OC)c(OC)c3)C2=O)cc(OC)c1OC` (stereo not given) the Activity (Sarcoma-180 [1]) was 66%.
Compound `COc1cc(/C=C2\CC(C)C/C(=C\c3ccc(O)c(OC)c3)C2=O)ccc1O` (stereo not given) has an Activity (Sarcoma-180 [1]) of 66%.
Work on `COc1cc(C=C2C(=O)C=CC2=O)ccc1O` yielded an Activity (Sarcoma-180 [3]) of 0%.
`O=C1C=CC(=O)C1` was tested, and the Activity (Mus musculus) was “Toxic”.
`COc1ccc(C=C2C(=O)c3ccccc3C2=O)cc1` was tested, and the Activity (Sarcoma-180 [1]) was 66%.
Compound `COc1cc(/C=C2\CC/C(=C\c3ccc(O)c(OC)c3)C2=O)ccc1O` has an Activity (Sarcoma-180 [1]) of 66%.
In the case of `O=C1CC(=O)c2ccccc21`, the Activity (Sarcoma-180 [1]) is reported as 11%.
For `COc1ccc(C=C2C(=O)C=CC2=O)cc1O`, the Activity (Sarcoma-180 [2]) was 0%.
With `O=C1C=CC(=O)C1=Cc1ccc(O)cc1` the Activity (Sarcoma-180 [2]) was 0%.
`COc1cc(C=C2C(=O)C=CC2=O)cc(OC)c1O` showed an Activity (Sarcoma-180 [2]) of 0%.
Compound `COc1ccc(C=C2C(=O)C=CC2=O)cc1OC` has an Activity (Sarcoma-180 [2]) of 0%.
With `COc1cc(C=C2C(=O)C=CC2=O)cc(OC)c1OC` the Activity (Sarcoma-180 [2]) was 0%.
`COc1cc(C=C2C(=O)C=CC2=O)ccc1OCc1ccccc1` gave an Activity (Sarcoma-180 [2]) of 11%.
In the case of `COc1cc(C=C2C(=O)C=CC2=O)cc(OC)c1OCc1ccccc1`, the Activity (Sarcoma-180 [2]) is reported as 11%.
With `O=C1C(=Cc2ccc(O)cc2)C(=O)c2ccccc21` the Activity (Sarcoma-180 [1]) was 66%.
`COc1cc(C=C2C(=O)c3ccccc3C2=O)cc(OC)c1O` was tested, and the Activity (Sarcoma-180 [1]) was 11%.
Work on `COc1ccc(C=C2C(=O)c3ccccc3C2=O)cc1OC` yielded an Activity (Sarcoma-180 [1]) of 41%.
`COc1cc(C=C2C(=O)c3ccccc3C2=O)ccc1OCc1ccccc1` was tested, and the Activity (Sarcoma-180 [1]) was 66%.
For `COc1cc(C=C2C(=O)c3ccccc3C2=O)cc(OC)c1OCc1ccccc1`, the Activity (Sarcoma-180 [1]) was 66%.
`O=C1C(=C/C=C/c2ccccc2)C(=O)c2ccccc21` showed an Activity (Sarcoma-180 [1]) of 66%.
`COc1cc(/C=C/C=C2C(=O)c3ccccc3C2=O)ccc1O` showed an Activity (Sarcoma-180 [1]) of 66%.
`COc1cc(/C=C2\CC/C(=C\c3ccc(OCc4ccccc4)c(OC)c3)C2=O)ccc1OCc1ccccc1` gave an Activity (Sarcoma-180 [1]) of 66%.
`COc1cc(/C=C2\CC/C(=C\c3cc(OC)c(OCc4ccccc4)c(OC)c3)C2=O)cc(OC)c1OCc1ccccc1` was tested, and the Activity (Sarcoma-180 [1]) was 66%.
With `COc1cc(/C=C2\CCC/C(=C\c3ccc(OCc4ccccc4)c(OC)c3)C2=O)ccc1OCc1ccccc1` the Activity (Sarcoma-180 [1]) was 66%.
For `COc1cc(/C=C2\CCC/C(=C\c3cc(OC)c(OCc4ccccc4)c(OC)c3)C2=O)cc(OC)c1OCc1ccccc1`, the Activity (Sarcoma-180 [1]) was 66%.
`COc1cc(/C=C2\CCC(C)/C(=C\c3ccc(O)c(OC)c3)C2=O)ccc1O` (stereo not given) gave an Activity (Sarcoma-180 [1]) of 66%.
Compound `COc1cc(/C=C2\CCC(C)/C(=C\c3ccc(OCc4ccccc4)c(OC)c3)C2=O)ccc1OCc1ccccc1` (stereo not given) has an Activity (Sarcoma-180 [1]) of 66%.
`COc1cc(/C=C2\CCC(C)/C(=C\c3cc(OC)c(O)c(OC)c3)C2=O)cc(OC)c1O` (stereo not given) gave an Activity (Sarcoma-180 [1]) of 66%.
With `COc1cc(/C=C2\CCC(C)/C(=C\c3cc(OC)c(OCc4ccccc4)c(OC)c3)C2=O)cc(OC)c1OCc1ccccc1` (stereo not given) the Activity (Sarcoma-180 [1]) was 66%.
`COc1cc(/C=C2\CC(C)C/C(=C\c3ccc(OCc4ccccc4)c(OC)c3)C2=O)ccc1OCc1ccccc1` (stereo not given) was tested, and the Activity (Sarcoma-180 [1]) was 66%.
`COc1cc(/C=C2\CC(C)C/C(=C\c3cc(OC)c(O)c(OC)c3)C2=O)cc(OC)c1O` (stereo not given) showed an Activity (Sarcoma-180 [1]) of 66%.
`COc1cc(/C=C2\CC(C)C/C(=C\c3cc(OC)c(OCc4ccccc4)c(OC)c3)C2=O)cc(OC)c1OCc1ccccc1` (stereo not given) showed an Activity (Sarcoma-180 [1]) of 66%.
`O=C1C=CC(=O)C1=C/C=C/c1ccccc1` showed an Activity (Sarcoma-180 [2]) of 0%.
With `COc1cc(/C=C2\CC/C(=C\c3cc(OC)c(O)c(OC)c3)C2=O)cc(OC)c1O` the Activity (Sarcoma-180 [1]) was 66%.
In the case of `COc1cc(/C=C2\CCC/C(=C\c3ccc(O)c(OC)c3)C2=O)ccc1O` [CYCLOVALONE], the Activity (Sarcoma-180 [1]) is reported as 66%.
